Converted amounts (≈) assume the structure as drawn.
Tests used:
[1] = molecular target: T1, Inhibitor of nuclear factor kappa-B kinase subunit beta (Homo sapiens, UniProt O14920); experiment: Inhibition of recombinant human C-terminal GST-tagged IKKbeta (1 to 737 residues) expressed in baculovirus expression system using GST-IkBalpha substrate measured after 30 mins by TR-FRET assay
T1 sequence (O14920 whole entry): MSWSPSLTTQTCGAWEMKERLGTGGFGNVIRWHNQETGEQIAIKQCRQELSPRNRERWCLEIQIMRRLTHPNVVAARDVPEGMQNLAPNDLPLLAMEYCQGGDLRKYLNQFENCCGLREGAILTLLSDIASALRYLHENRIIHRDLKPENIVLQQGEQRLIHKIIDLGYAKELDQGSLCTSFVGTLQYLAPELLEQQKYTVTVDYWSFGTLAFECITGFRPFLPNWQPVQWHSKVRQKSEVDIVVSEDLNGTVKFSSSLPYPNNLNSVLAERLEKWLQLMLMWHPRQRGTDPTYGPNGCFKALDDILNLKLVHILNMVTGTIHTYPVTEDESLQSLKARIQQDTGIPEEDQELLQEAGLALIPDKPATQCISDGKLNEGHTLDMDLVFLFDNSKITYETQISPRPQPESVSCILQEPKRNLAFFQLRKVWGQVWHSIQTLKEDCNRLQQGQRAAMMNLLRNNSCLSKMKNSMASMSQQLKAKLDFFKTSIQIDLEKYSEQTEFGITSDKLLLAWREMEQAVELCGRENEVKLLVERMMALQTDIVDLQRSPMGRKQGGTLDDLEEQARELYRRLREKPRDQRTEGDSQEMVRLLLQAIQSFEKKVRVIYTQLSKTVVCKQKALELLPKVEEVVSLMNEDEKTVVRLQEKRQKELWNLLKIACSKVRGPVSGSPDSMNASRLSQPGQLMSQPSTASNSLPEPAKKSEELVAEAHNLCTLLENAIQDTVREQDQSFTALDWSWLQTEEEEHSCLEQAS
In short: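 IKK pIC50 values are the mean of more than 2 determinations unless noted otherwise. Compounds were tested as racemic mixtures.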

[2] = Kinetic aqueous solubility of the compound by UV-HPLC analysis; assay type: physicochemical; settings: buffer; read-out: Kinetic_solubility
[3] = Permeability of the compound by PAMPA; assay type: ADME; settings: read-out: permeability
[4] = molecular target: T1, Inhibitor of nuclear factor kappa-B kinase subunit beta; experiment: Inhibition of IKKbeta in human CD14-positive monocytes assessed as reduction in LPS-stimulated TNFalpha secretion preincubated for 30 mins followed by LPS stimulation and measured after 24 hrs by Alpha screen assay; assay type: cell-based
[5] = AUC in Sprague-Dawley rat at 2 mg/kg, po; assay type: ADME, organism-based; settings: in vivo
In short: (§1)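 Male Sprague Dawley rats, n=2 (n=3 for one compound). The i.v. leg used 5% DMSO with 20% Cavitron and the oral leg 5% DMSO with 6% Cavitron. Oral doses were 2 mg/kg, or 2.1 mg/kg where stated. The i.v. dose was 1 mg/kg. Clearance is plasma clearance.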

[6] = Plasma clearance in Sprague-Dawley rat at 2 mg/kg, po or 1 mg/kg, iv; assay type: ADME, organism-based; in short: as §1
[7] = Volume of distribution at steady state in Sprague-Dawley rat at 2 mg/kg, po or 1 mg/kg, iv; assay type: ADME, organism-based; settings: in vivo, read-out: Vdss; in short: as §1
[8] = Half life in Sprague-Dawley rat at 2 mg/kg, po or 1 mg/kg, iv; assay type: ADME, organism-based; settings: in vivo; in short: as §1
[9] = Oral bioavailability in Sprague-Dawley rat at 2 mg/kg; assay type: ADME, organism-based; settings: in vivo; in short: as §1
Rattus norvegicus [10] = experiment: Antiinflammatory activity in LPS-induced rat neutrophilia model assessed as inhibition of LPS-induced increase in neutrophils in bronchoalveolar lavage at 50 umol/kg, po administered 30 mins prior to 20 mins nebulized LPS challenge and measured after 4 hrs by diff quick staining based hemocytometric method relative to control; assay type: functional
[11] = Kinetic aqueous solubility of the compound by chemiluminescent nitrogen detection assay; assay type: physicochemical; settings: buffer; read-out: Kinetic_solubility
[12] = AUC in Beagle dog at 2.03 mg/kg, po; assay type: ADME, organism-based, Canis lupus familiaris; settings: in vivo
In short: (§2)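 Male Beagle dogs, n=3. Vehicles were 5% DMSO with 20% Cavitron for i.v. dosing at 1.11 mg/kg and 5% DMSO with 6% Cavitron for oral dosing at 2.03 mg/kg. Derived values were plasma clearance, steady-state volume of distribution, half-life and oral bioavailability.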

[13] = Plasma clearance in Beagle dog at 2.03 mg/kg, po or 1.11 mg/kg, iv; assay type: ADME, organism-based, Canis lupus familiaris; in short: as §2
[14] = Volume of distribution at steady state in Beagle dog at 2.03 mg/kg, po or 1.11 mg/kg, iv; assay type: ADME, organism-based, Canis lupus familiaris; settings: in vivo, read-out: Vdss; in short: as §2
[15] = Half life in Beagle dog at 2.03 mg/kg, po or 1.11 mg/kg, iv; assay type: ADME, organism-based, Canis lupus familiaris; settings: in vivo; in short: as §2
[16] = Oral bioavailability in Beagle dog at 2.03 mg/kg; assay type: ADME, organism-based, Canis lupus familiaris; settings: in vivo; in short: as §2
Rattus norvegicus [17] = experiment: Anti-inflammatory activity in LPS-induced Lewis rat inflammation model assessed as inhibition of LPS-induced TNFalpha secretion in blood administered orally 30 mins prior to LPS challenge and measured after 2 hrs by ELISA; assay type: functional; settings: po
Canis familiaris = experiment: Anti-inflammatory activity in inhaled LPS-induced Beagle dog lung neutrophilia model assessed as inhibition of LPS-induced increase in neutrophils in bronchoalveolar lavage administered orally 30 mins prior to LPS instillation and measured after […] by diff quick staining based hemocytometric method; assay type: functional; settings: Canis lupus familiaris, po
Rattus norvegicus [18] = experiment: Antiinflammatory activity in LPS-induced rat neutrophilia model assessed as inhibition of LPS-induced increase in neutrophils in bronchoalveolar lavage at 100 umol/kg, po administered 30 mins prior to 20 mins nebulized LPS challenge and measured after 4 hrs by diff quick staining based hemocytometric method relative to control; assay type: functional

SMILES | IC50 [1] | solubility kinetic [2] | Papp [3] | IC50 [4] | AUC [5] | clearance [6] | Vd [7] | half-life [8] | bioavailability [9] | also measured
NC(=O)c1cc(-c2ccccc2)cc2c(C3CCN(S(=O)(=O)CCCN4CCOCC4)CC3)c[nH]c12 | 0.0316 µM | 36 µM (≈ 18.4 µg/mL) | 318 nm/s | 0.2 µM | 2.03 µg·h/mL | 0.534 L/h/kg | 0.43 L/kg | 1.18 h | 53% | inhibition in vivo at 50 µmol/kg (Rattus norvegicus [10]): 30%
NC(=O)c1cc(-c2ccccc2)cc2c(C3CCN(S(=O)(=O)CCCN4CCCCCC4)CC3)c[nH]c12 | 0.00631 µM | 93 µM (≈ 48.6 µg/mL) | 290 nm/s | – | – | – | – | – | – | –
NC(=O)c1cc(-c2ccccc2)cc2c([C@H]3C[C@H]4CC[C@@H](C3)S4(=O)=O)c[nH]c12 | 0.0398 µM | – | – | – | – | – | – | – | – | –
NC(=O)c1cc(-c2ccccc2)cc2c(C3CCS(=O)(=O)C3)c[nH]c12 (centres undefined) | 0.1 µM | – | – | – | – | – | – | – | – | –
NC(=O)c1cc(-c2ccccc2)cc2c(C3CCC(=O)C3)c[nH]c12 (centres undefined) | 0.0794 µM | – | – | – | – | – | – | – | – | –
NC(=O)c1cc(-c2ccccc2)cc2c(C3CCN(S(=O)(=O)CCCN4CCCC4)CC3)c[nH]c12 | 0.01 µM | 185 µM (≈ 91.5 µg/mL) | 160 nm/s | 0.05 µM | 0.998 µg·h/mL | 0.24 L/h/kg | 1 L/kg | 4.6 h | 12% | –
CC1(C)C[C@H](c2c[nH]c3c(C(N)=O)cc(-c4ccc(F)cc4)cc23)CCS1(=O)=O | 0.00794 µM | – | 283 nm/s | 0.13 µM | 1.96 µg·h/mL | 0.792 L/h/kg | 4.7 L/kg | 4.5 h | 94.1% | solubility kinetic [11]: 32 µM (≈ 13.3 µg/mL); AUC [12]: 8.2 µg·h/mL; clearance [13]: 0.112 L/h/kg; Vd [14]: 2.87 L/kg; half-life [15]: 20.9 h; bioavailability [16]: 65.3%; ED50 (Rattus norvegicus [17]): 21.7 µmol/kg; ED50 (Canis familiaris): 1.8 µmol/kg
CC1(C)CC(c2c[nH]c3c(C(N)=O)cc(-c4ccccc4)cc23)CCS1(=O)=O (centres undefined) | 0.00794 µM | – | 330 nm/s | 0.11 µM | 1.43 µg·h/mL | 3.07 L/h/kg | 7.2 L/kg | 2.34 h | 115% | solubility kinetic [11]: 39 µM (≈ 15.5 µg/mL)
NC(=O)c1cc(-c2ccccc2)cc2c(C3CCN(S(=O)(=O)CCCN4CCCCC4)CC3)c[nH]c12 | 0.00794 µM | 162 µM (≈ 82.4 µg/mL) | 240 nm/s | – | – | – | – | – | – | –
NC(=O)c1cc(-c2ccc(F)cc2)cc2c(C3CCS(=O)(=O)CC3)c[nH]c12 | 0.0126 µM | – | 280 nm/s | 0.05 to 0.81 µM | 1.27 µg·h/mL | 1.41 L/h/kg | 3.7 L/kg | 2.2 h | 47.4% | –
CC1(C)CC(c2c[nH]c3c(C(N)=O)cc(-c4ccccc4)cc23)NC1=O (centres undefined) | 0.02 µM | – | – | – | – | – | – | – | – | –
CS(=O)(=O)CCc1c[nH]c2c(C(N)=O)cc(-c3ccccc3)cc12 | 0.0631 µM | – | – | – | – | – | – | – | – | –
CC(=O)CCc1c[nH]c2c(C(N)=O)cc(-c3ccccc3)cc12 | 0.126 µM | – | – | – | – | – | – | – | – | –
NC(=O)c1cc(-c2ccccc2)cc2c(C3CCS(=O)(=O)CC3)c[nH]c12 | 0.01 µM | 130 µM (≈ 47.9 µg/mL) | 277 nm/s | 0.08 µM | 0.904 µg·h/mL | 2.1 L/h/kg | 2.8 L/kg | 1.58 h | 97% | AUC [12]: 0.753 µg·h/mL; clearance [13]: 1.42 L/h/kg; Vd [14]: 1.54 L/kg; half-life [15]: 0.949 h; bioavailability [16]: 52.6%; ED50 (Rattus norvegicus [17]): 7.6 µmol/kg; ED50 (Canis familiaris): 2.9 µmol/kg
NCCS(=O)(=O)N1CCC(c2c[nH]c3c(C(N)=O)cc(-c4ccccc4)cc23)CC1 | 0.00794 µM | 33 µM (≈ 14.1 µg/mL) | 3 nm/s | 0.14 µM | 0.048 µg·h/mL | 0.84 L/h/kg | 3 L/kg | 4.43 h | 3% | –
NC(=O)c1cc(-c2ccccc2)cc2c(C3CCC(=O)N3)c[nH]c12 (centres undefined) | 0.0398 µM | – | – | – | – | – | – | – | – | –
NC(=O)c1cc(-c2ccccc2)cc2c(C3CCC(=O)CC3)c[nH]c12 | 0.501 µM | – | – | – | – | – | – | – | – | –
CCS(=O)(=O)N1CCC(c2c[nH]c3c(C(N)=O)cc(-c4ccccc4)cc23)CC1 | – | – | 250 nm/s | 0.19 µM | 1.22 µg·h/mL | 0.96 L/h/kg | 1 L/kg | 1.15 h | 58% | inhibition in vivo at 100 µmol/kg (Rattus norvegicus [18]): 30%
CCN(CC)CCCS(=O)(=O)N1CCC(c2c[nH]c3c(C(N)=O)cc(-c4ccccc4)cc23)CC1 | 0.0158 µM | 173 µM (≈ 85.9 µg/mL) | 200 nm/s | 0.19 µM | – | – | – | – | – | –
NC(=O)c1cc(-c2ccccc2)cc2c(C3CCCS(=O)(=O)C3)c[nH]c12 (centres undefined) | 0.158 µM | – | – | – | – | – | – | – | – | –
NC(=O)c1cc(-c2ccccc2)cc2c([C@@H]3C[C@H]4CC[C@@H](C3)S4(=O)=O)c[nH]c12 | 0.0794 µM | – | – | – | – | – | – | – | – | –
CC1(C)CC(=O)NC1c1c[nH]c2c(C(N)=O)cc(-c3ccccc3)cc12 (centres undefined) | 0.2 µM | – | – | – | – | – | – | – | – | –
CN1C(=O)CCC1c1c[nH]c2c(C(N)=O)cc(-c3ccccc3)cc12 (centres undefined) | 0.501 µM | – | – | – | – | – | – | – | – | –
NC(=O)c1cc(-c2ccccc2)cc2c(C3CCCC(=O)C3)c[nH]c12 (centres undefined) | 0.0794 µM | – | – | – | – | – | – | – | – | –
NC(=O)c1cc(-c2ccccc2)cc2c(C3CCN(S(=O)(=O)CCCNC4CCCC4)CC3)c[nH]c12 | 0.02 µM | 85 µM (≈ 43.2 µg/mL) | 140 nm/s | – | – | – | – | – | – | –
NC(=O)c1cc(-c2ccccc2)cc2c(C3CCN(S(=O)(=O)CCN4CCOCC4)CC3)c[nH]c12 | 0.00794 µM | 41 µM (≈ 20.4 µg/mL) | 310 nm/s | – | – | – | – | – | – | –

From ChEMBL document CHEMBL4325919, “3,5-Disubstituted-indole-7-carboxamides as IKKβ Inhibitors: Optimization of Oral Activity via the C3 Substituent” (ACS Med Chem Lett, 2018)
